E-selectin induc: E-selectin induction in HUVECs, primary screen, imaging, HUVEC, immunofluorescence imaging, single point; P16581; normalized: neutral wells 0, TNF-alpha wells 100; activation, % at 7.58 µM; 0.37% of 260,000 active;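 active means mean E-selectin-positive cell signal at least 10% of the positive control, reached in at least 60% of replicates, without over 20% cell loss; inconclusive means no rule given, readout overlaps actives, possibly toxicity-flagged; inactive means the rest, including those meeting only one limit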
Target sequence (P16581 whole entry, looked up): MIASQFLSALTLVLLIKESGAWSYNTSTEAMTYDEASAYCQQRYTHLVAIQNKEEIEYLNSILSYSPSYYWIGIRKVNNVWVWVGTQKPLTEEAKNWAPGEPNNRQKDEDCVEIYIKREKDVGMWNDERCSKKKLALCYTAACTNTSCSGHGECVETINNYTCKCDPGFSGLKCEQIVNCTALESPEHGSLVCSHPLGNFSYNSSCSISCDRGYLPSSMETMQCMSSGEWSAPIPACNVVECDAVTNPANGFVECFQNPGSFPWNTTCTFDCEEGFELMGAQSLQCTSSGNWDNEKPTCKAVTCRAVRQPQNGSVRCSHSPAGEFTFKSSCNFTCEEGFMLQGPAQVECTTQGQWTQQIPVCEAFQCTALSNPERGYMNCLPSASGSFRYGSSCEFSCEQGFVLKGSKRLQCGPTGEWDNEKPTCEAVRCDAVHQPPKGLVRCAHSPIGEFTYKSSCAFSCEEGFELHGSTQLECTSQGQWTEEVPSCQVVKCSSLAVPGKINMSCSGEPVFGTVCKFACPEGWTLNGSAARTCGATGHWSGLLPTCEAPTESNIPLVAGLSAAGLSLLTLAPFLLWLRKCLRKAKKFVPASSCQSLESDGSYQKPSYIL
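Read-out basis: % PE-positive cells; Test system: HUVEC primary endothelial cells; Technique: immunofluorescence imaging; Dosing: single-point compound dose.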
Xi reactivation: activators of inactive X chromosome reactivation, primary screen, imaging, XiGFP fibroblasts, GFP high-content imaging, set 2; 0.055% of 360,000 active; activation, % at 7.58 µM; AID 743238, 2013; XiGFP mouse fibroblasts, % GFP-positive cells imaging, 3 d; cells co-treated with 5-aza-dC sensitizer; scaled so ellipticine positive control = 100%;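 active means mean normalized replicate activation at least 10% and every replicate at or above 10%; inconclusive means only one of the two criteria met; inactive means mean below 10% and not all replicates reach 10%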;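 further: 0% = median of on-plate neutral control wells and 100% = ellipticine 6 µM median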
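Material: SV40-immortalized XiGFP fibroblast cells, line 68-5-11 | Buffer or medium: DMEM containing 5-aza-dC | Dosing: One concentration, pinned | Times: 3 d treatment, 15 min room-temperature fixation | Controls: Ellipticine 6 µM positive control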
* hit, by the source's call; u = inconclusive; x = not tested or not shown. This excerpt belongs to a sample that is enriched for hits.

SMILES | E-selectin induc | Xi reactivation
C[C@@H]1CN([C@@H](C)CO)C(=O)c2cccc(NC(=O)C3CC3)c2O[C@H]1CN(C)Cc1ccc(Oc2ccccc2)cc1 | -1 | 0
Cc1ccc(S(=O)(=O)Nc2ccc3c(c2)CC(=O)N([C@H](C)CO)C[C@@H](C)[C@@H](CN(C)C(=O)Nc2ccc4c(c2)OCO4)O3)cc1 | 0 | -1
Cn1nc(C(=O)NNC(=O)c2ccccc2Br)c2ccccc2c1=O | 237* | 0
COc1ccc(NC(=O)Nc2ccc3c(c2)C(=O)N([C@H](C)CO)C[C@@H](C)[C@@H](CN(C)S(=O)(=O)c2ccc(F)cc2)O3)cc1 | 40* | 0
Cc1cc(/C(N)=N/OC(=O)Nc2cccc(C(F)(F)F)c2)no1 | 67* | 0
CC(=O)Nc1ccc2c(c1)C(=Nc1ccccc1)c1ccccc1-2 | 1 | 0
C[C@H](CO)N1C[C@H](C)[C@@H](CN(C)C)Oc2cc(C#Cc3ccccc3F)ccc2S1(=O)=O | 104* | 0
COc1ccc(C(=O)N2CC(c3ccccc3)CC2=O)cc1 (centres undefined) | 83* | 0
C[C@@H]1CN([C@@H](C)CO)C(=O)Cc2cc(NS(=O)(=O)c3ccc(Cl)cc3)ccc2O[C@H]1CN(C)S(=O)(=O)c1ccc(F)cc1 | 0 | -1
CCS(=O)(=O)Nc1ccc2c(c1)C(=O)N(C)C[C@H](OC)[C@@H](C)CN(C(=O)NC(C)C)[C@@H](C)CO2 | 0 | 1
COc1cccc(NC(=O)/C=C/c2ccccc2[N+](=O)[O-])c1 | 3 | 0
C[C@H]1CN([C@@H](C)CO)C(=O)c2cc(NC(=O)C3CCCCC3)ccc2O[C@H]1CN(C)Cc1ccc(C(=O)Nc2ccccc2N)cc1 | 29* | 2
COc1cc(/C=C(/C(=O)O)c2ccc(-c3ccccc3)cc2)cc(OC)c1OC | 1 | 0
O=[N+]([O-])c1ccc(N2CCN(c3ccc([N+](=O)[O-])cc3CO)CC2)c(CO)c1 | 45* | 0
C[C@@H]1CN([C@H](C)CO)S(=O)(=O)c2ccc(-c3ccc(F)cc3)cc2O[C@@H]1CN(C)CC1CC1 | 92* | -1
C[C@H](CO)N1C[C@H](C)[C@H](CN(C)S(=O)(=O)c2ccc(F)cc2)Oc2ccc(NS(=O)(=O)c3ccccc3)cc2CC1=O | 3 | 0
C=CCn1c(=N)n(CC(=O)c2ccc(Cl)cc2)c2ccccc21 | x | 0
CC(C)NC(=O)Nc1ccc2c(c1)C(=O)N([C@@H](C)CO)C[C@@H](C)[C@H](CN(C)C(=O)Nc1ccc3c(c1)OCO3)OCCCC[C@@H](C)O2 | x | 0
COc1ccc(C)cc1NC(=O)C(NCC(O)c1ccccc1)c1ccccc1 (centres undefined) | 52* | 0
C[C@H]1CN([C@@H](C)CO)C(=O)Cc2cc(NC(=O)c3ccncc3)ccc2O[C@@H]1CN(C)Cc1ccc(Cl)c(Cl)c1 | 6 | 0
CC(C)NC(=O)N(C)C[C@@H]1Oc2ncc(C#Cc3ccc(F)cc3)cc2C(=O)N([C@@H](C)CO)C[C@@H]1C | 0 | 0
C[C@H](CO)N1C[C@H](C)[C@@H](CN(C)S(C)(=O)=O)Oc2ccc(NC(=O)C3CCCCC3)cc2C1=O | -12 | 0
CN1C(=O)c2cc(NC(=O)C3CCCC3)ccc2OC[C@@H]2O[C@H](CC(=O)NCC(F)(F)F)CC[C@@H]21 | 0 | 0
O=C(NC1CCCC1)N1CCCCN2[C@H](CO)[C@H](c3ccc(-c4ccccc4)cc3)[C@H]2C1 | 0 | 0
O=C(N[C@@H]1CC[C@@H](CCNS(=O)(=O)Cc2ccccc2)O[C@@H]1CO)c1cnccn1 | 0 | 0
SMILES | E-selectin induc | Xi reactivation
Cc1cccc(NC(=O)Cc2ccc(NC3=NC4CS(=O)(=O)CC4S3)cc2)c1 (centres undefined) | 5 | 1
C[C@H](CO)N1C[C@H](C)[C@@H](CN(C)Cc2ccc(C(F)(F)F)cc2)Oc2ccc(NC(=O)Cc3cn(C)c4ccccc34)cc2CC1=O | -3 | -1
CO[C@@H]1CN(C)C(=O)c2cc(NS(C)(=O)=O)ccc2OC[C@@H](C)N(C(=O)C2CCCC2)C[C@@H]1C | 0 | 0
CCC(=O)N(C)C[C@H]1Oc2cc(C3=CCCC3)ccc2S(=O)(=O)N([C@@H](C)CO)C[C@@H]1C | 71* | 0
COc1ccc(S(=O)(=O)Nc2ccc3c(c2)C(=O)N([C@@H](C)CO)C[C@H](C)[C@H](CN(C)S(=O)(=O)c2ccc(Cl)cc2)O3)cc1 | 59* | 0
C[C@@H]1CN([C@H](C)CO)C(=O)c2cccc(NC(=O)Nc3ccc(C(F)(F)F)cc3)c2O[C@H]1CN(C)Cc1ccncc1 | -10 | 0
C[C@@H]1CN([C@@H](C)CO)C(=O)c2cc(NS(=O)(=O)c3ccc(Cl)cc3)ccc2O[C@@H](C)CCCCO[C@@H]1CN(C)C(=O)c1ccccc1 | 0 | 0
O=C(C1CCC1)N1CC[C@@H]2[C@H](CO)Nc3ccc(C#Cc4ccc(F)cc4)cc3[C@@H]21 | 34* | 0
C[C@H]1CN([C@@H](C)CO)C(=O)c2cc(NC(=O)CCN3CCOCC3)ccc2O[C@H]1CN(C)Cc1ccncc1 | -11 | 0
COc1cccc2c1C(=O)c1c(O)c3c(c(O)c1C2=O)CC(O)(C(C)=O)CC3OC1CC(O)C(O)C(C)O1 (centres undefined) | 1 | 0
